The term Ki denotes the dissociation constant of the complex between target and ligand, obtained from inhibition or displacement.

Results on five compounds are retold here after ChEMBL document CHEMBL4610115, “Azidothymidine "Clicked" into 1,2,3-Triazoles: First Report on Carbonic Anhydrase-Telomerase Dual-Hybrid Inhibitors” (J Med Chem, 2020).

Active and inactive are the calls of the source. No cut-off for these calls is given here.

Data set [1] has as its target Telomerase reverse transcriptase (Homo sapiens) (UniProt O14746). In words: Inhibition of telomerase in human PC3 cells at 20 uM incubated for 48 hrs by TRAP assay. Format: cell-based. Particulars: PC-3. The essentials: (§1)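 Mycoplasma-tested PC3 or HT-29 cells in RPMI-1640/10% FBS were exposed to a final 20 μM for 48 h. Cells were lysed in CHAPS/glycerol Tris buffer (pH 7.5), and 5 μg extract protein was used for TS-primer elongation (30 min, 37 °C) followed by CX-primer/Taq PCR for 30 cycles. Products were run on 12% nondenaturing PAGE with SYBR Green I densitometry. Quadruplicate; mean ± SEM; t-test.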

Data set [2] shares this target. In words: Inhibition of telomerase in human HT-29 cells at 20 uM incubated for 48 hrs by TRAP assay. The format is cell-based. The essentials: as §1
The next data set concerns PC-3. In words: Effect on telomerase mRNA expression in human PC3 cells at 20 uM incubated for 48 hrs by real-time RT-PCR analysis. The format is ADME, cell-based. Particulars: pc-3, 48 h. In a few lines:
(§2)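 PC3 and HT-29 cells were grown in RPMI-1640 with 10% FBS at 37 °C under 5% CO2, after mycoplasma testing. Cells were exposed to a final 20 μM for 48 h. hTERT mRNA was measured and normalized to 18S RNA, with standard curves from serial cDNA dilutions (1:40–1:320). Runs were done in quadruplicate; results are mean ± SEM, compared by Student's t-test.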
(In qPCR the cycle at which signal appears reflects the starting amount.)

The test system of the next data set is HT-29. In words: Effect on telomerase mRNA expression in human HT-29 cells at 20 uM incubated for 48 hrs by real-time RT-PCR analysis. Format: ADME, cell-based. To be noted: ht-29, 48 h. The essentials:
as §2

A further data set deals with Carbonic anhydrase 9 (Homo sapiens, UniProt Q16790). In words: Inhibition of human CA9 pre-incubated for 15 mins by stopped flow CO2 hydrase assay.

Sequence of Telomerase reverse transcriptase (Homo sapiens) (O14746 whole entry): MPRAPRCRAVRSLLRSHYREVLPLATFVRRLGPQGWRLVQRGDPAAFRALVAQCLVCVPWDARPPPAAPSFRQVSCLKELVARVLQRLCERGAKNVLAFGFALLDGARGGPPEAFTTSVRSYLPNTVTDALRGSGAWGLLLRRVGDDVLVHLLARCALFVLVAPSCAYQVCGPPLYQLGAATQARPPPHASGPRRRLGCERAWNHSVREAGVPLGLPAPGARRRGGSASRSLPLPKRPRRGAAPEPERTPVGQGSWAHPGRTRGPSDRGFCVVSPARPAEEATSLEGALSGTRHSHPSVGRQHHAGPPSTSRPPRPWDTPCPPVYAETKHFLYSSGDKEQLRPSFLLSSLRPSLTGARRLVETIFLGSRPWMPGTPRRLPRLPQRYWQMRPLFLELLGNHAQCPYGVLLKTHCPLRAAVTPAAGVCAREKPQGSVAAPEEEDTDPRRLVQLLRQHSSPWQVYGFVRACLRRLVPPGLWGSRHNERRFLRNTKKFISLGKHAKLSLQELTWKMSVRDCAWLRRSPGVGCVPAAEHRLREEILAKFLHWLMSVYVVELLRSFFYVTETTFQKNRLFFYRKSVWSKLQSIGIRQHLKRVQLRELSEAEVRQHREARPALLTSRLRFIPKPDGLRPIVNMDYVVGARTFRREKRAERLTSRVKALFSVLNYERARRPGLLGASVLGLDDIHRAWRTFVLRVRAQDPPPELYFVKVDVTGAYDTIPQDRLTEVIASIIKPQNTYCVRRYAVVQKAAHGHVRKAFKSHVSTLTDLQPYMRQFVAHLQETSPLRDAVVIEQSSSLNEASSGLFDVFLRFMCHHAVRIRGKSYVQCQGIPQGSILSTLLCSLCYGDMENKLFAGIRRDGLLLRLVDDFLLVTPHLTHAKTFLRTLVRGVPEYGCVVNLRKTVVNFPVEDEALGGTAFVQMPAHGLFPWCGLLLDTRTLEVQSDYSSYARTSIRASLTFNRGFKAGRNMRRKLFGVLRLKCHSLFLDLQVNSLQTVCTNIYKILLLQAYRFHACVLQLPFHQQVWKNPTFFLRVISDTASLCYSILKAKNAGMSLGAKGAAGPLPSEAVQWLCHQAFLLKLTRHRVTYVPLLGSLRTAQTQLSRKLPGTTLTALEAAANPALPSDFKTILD

For `Cc1cn([C@H]2C[C@H](n3cc(CNC(=O)c4ccc(S(N)(=O)=O)cc4)nn3)[C@@H](CO)O2)c(=O)[nH]c1=O`, the inhibition result in data set [1] and in data set [2] was “inactive” each time. In addition, the Activity entry with PC-3 and in the data set on HT-29 was “Non-Toxic” each time.
Consider `Cc1cn([C@H]2C[C@H](n3cc(COC(=O)c4ccc(S(N)(=O)=O)cc4)nn3)[C@@H](CO)O2)c(=O)[nH]c1=O`, for which the inhibition result in data set [1] and in data set [2] was “inactive” each time. The Activity entry with PC-3 and with HT-29 was “Non-Toxic” throughout.
On to `Cc1cn([C@H]2C[C@H](n3cc(C[Se]c4ccc(NC(=S)Nc5cccc(S(N)(=O)=O)c5)cc4)nn3)[C@@H](CO)O2)c(=O)[nH]c1=O`, for which the inhibition result in data set [1] and in data set [2] was “Active” in each case. Moreover, the Activity entry in the data set with PC-3 and in the data set on HT-29 was “Non-Toxic” each time.
Take `Cc1cn([C@H]2C[C@H](n3cc(COc4ccc(S(N)(=O)=O)cc4)nn3)[C@@H](CO)O2)c(=O)[nH]c1=O`: the inhibition entry in data set [1] and in data set [2] was “Active” throughout. Moreover, the Activity entry in the data set with PC-3 and in the data set on HT-29 was “Non-Toxic” throughout.
On Carbonic anhydrase 9, `Cc1cn([C@H]2C[C@H](n3cc(COC(=O)c4ccc(Cl)c(S(N)(=O)=O)c4)nn3)[C@@H](CO)O2)c(=O)[nH]c1=O` returned a Ki of 240 nM.
